Source: ChEMBL document CHEMBL1134274, “Discovery of a series of nonpeptide small molecules that inhibit the binding of insulin-like growth factor (IGF) to IGF-binding proteins” (J Med Chem, 2001)

How the values were obtained:
[1] = target: Insulin-like growth factor-binding protein 3 (Homo sapiens, UniProt P17936); assay: Inhibitory activity against Insulin-like growth factor binding protein 3
Outline: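 IGFBP-3 purified from human plasma (0.5 pmol, 2.5 nM added) incubated 2 h at room temperature with [125I]hIGF-I (30,000 cpm) and compound in 0.02% NP-40/PBS pH 7.2, in duplicate. Complex precipitated with ice-cold 20% BSA plus 20% PEG-8000 and centrifuged; pellet counted by γ-counter. Ki calculated from inhibition of binding.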

[2] = target: T1, Insulin-like growth factor-binding protein 1 (Homo sapiens, UniProt P08833); assay: The compound was tested for binding affinity against insulin-like growth factor binding protein 1
T1 sequence (P08833 whole entry): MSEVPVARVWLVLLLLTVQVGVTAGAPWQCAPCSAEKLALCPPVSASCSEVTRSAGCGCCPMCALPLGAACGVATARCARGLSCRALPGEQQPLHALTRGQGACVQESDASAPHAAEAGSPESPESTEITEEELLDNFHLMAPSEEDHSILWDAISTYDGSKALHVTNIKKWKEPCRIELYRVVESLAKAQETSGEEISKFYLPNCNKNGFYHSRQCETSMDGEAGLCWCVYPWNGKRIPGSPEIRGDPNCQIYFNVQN
Outline: (§1)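 Human IGFBP-1, -2, -4, -5 or -6 expressed in Sf9 insect cells (baculovirus), purified on hIGF-II affinity column then reversed-phase HPLC. 0.5 pmol binding protein incubated with [125I]hIGF-I (30,000 cpm) and increasing compound concentrations, 2 h at room temperature, in 0.02% NP-40/PBS pH 7.2, in duplicate. Complex precipitated with BSA/PEG; pellet radioactivity counted to give dose–response curves.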

[3] = target: T2, Insulin-like growth factor-binding protein 2 (Homo sapiens, UniProt P18065); assay: The compound was tested for binding affinity against insulin-like growth factor binding protein 2; outline: as §1
T2 sequence (P18065 whole entry): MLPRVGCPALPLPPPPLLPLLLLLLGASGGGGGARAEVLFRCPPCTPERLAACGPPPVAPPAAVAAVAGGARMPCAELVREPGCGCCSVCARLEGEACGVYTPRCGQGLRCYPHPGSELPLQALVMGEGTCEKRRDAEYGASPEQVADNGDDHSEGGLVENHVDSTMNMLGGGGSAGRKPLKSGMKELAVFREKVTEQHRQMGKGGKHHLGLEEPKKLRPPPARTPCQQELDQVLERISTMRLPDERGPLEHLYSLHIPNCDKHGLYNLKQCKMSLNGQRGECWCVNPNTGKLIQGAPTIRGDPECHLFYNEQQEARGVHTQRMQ

[4] = target: T3, Insulin-like growth factor-binding protein 4 (Homo sapiens, UniProt P22692); assay: The compound was tested for binding affinity against Insulin-like growth factor binding protein 4; outline: as §1
T3 sequence (P22692 whole entry): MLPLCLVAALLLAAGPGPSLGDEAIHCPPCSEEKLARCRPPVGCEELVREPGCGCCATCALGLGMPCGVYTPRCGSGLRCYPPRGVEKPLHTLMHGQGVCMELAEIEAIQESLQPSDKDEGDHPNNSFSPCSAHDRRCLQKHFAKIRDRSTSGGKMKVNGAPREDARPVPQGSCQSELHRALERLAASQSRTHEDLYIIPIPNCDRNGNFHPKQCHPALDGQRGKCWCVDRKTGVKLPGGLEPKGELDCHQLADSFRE

[5] = target: Insulin-like growth factor-binding protein 5 (Homo sapiens, UniProt P24593); assay: The compound was tested for binding affinity against Insulin-like growth factor binding protein 5; outline: as §1
Chain of Insulin-like growth factor-binding protein 5 (P24593 whole entry): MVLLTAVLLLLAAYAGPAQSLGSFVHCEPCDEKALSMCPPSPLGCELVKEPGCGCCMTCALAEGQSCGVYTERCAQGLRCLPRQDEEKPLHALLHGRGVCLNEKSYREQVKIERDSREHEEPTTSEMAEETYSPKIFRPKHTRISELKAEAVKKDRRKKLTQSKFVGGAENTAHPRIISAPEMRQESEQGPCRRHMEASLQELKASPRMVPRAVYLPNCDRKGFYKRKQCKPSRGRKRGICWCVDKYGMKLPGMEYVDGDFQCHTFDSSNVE

[6] = target: T4, Insulin-like growth factor-binding protein 6 (Homo sapiens, UniProt P24592); assay: The compound was tested for binding affinity against Insulin-like growth factor binding protein 6; outline: as §1
T4 sequence (P24592 whole entry): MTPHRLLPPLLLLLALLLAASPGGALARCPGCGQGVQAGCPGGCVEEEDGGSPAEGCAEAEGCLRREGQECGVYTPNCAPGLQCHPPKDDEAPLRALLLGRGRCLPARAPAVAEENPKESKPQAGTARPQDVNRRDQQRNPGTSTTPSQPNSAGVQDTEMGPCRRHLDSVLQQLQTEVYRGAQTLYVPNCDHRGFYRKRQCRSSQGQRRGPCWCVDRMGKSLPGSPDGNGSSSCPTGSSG

Chain of Insulin-like growth factor-binding protein 3 (P17936 whole entry): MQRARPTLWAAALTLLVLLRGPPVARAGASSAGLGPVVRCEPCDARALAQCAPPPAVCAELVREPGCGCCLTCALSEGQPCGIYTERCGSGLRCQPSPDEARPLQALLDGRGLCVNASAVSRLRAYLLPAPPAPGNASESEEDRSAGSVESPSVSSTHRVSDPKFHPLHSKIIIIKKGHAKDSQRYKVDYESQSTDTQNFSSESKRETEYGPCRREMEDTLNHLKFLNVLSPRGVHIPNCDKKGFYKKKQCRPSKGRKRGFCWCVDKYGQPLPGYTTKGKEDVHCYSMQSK

Row | Ki [1] | Structure (SMILES) | further results
1 | 13 nM | O=C(O)c1cc2cc(O)c(O)cc2c(C(=O)c2ccc3ccccc3c2)n1 | 
2 | 7.5 nM | O=C(O)c1cc2cc(O)c(O)cc2c(Cc2ccc(O)c(O)c2)n1 | 
3 | 28 nM | O=C(c1ccc(O)c(O)c1)c1nc(O)cc2cc(O)c(O)cc12 | Ki [2]: 34.2 nM; Ki [3]: 17.1 nM; Ki [4]: 6.23 nM; Ki [5]: 20.9 nM; Ki [6]: 84.6 nM
4 | > 10000 nM | COc1cc2cc(C(=O)O)nc(C(=O)c3ccc(O)c(O)c3)c2cc1OC | 
5 | 5.6 nM | O=C(O)c1cc2cc(O)c(O)cc2c(C(=O)c2ccc(O)c(O)c2)n1 | Ki [2]: 5.07 nM; Ki [3]: 2.07 nM; Ki [4]: 1.04 nM; Ki [5]: 5.2 nM; Ki [6]: 23.6 nM
6 | 58 nM | O=C(c1ccc(O)c(O)c1)c1nccc2cc(O)c(O)cc12 | 
7 | 70 nM | O=C(O)c1cc2cc(O)c(O)cc2c(C(=O)c2ccc3c(c2)OCO3)n1 | 
8 | 44 nM | O=C(O)c1cc2cc(O)c(O)cc2c(C(=O)c2ccc(Cl)cc2Cl)n1 | 

Further lines, the compound ahead of its results:

Row | Structure (SMILES) | Ki [1] | further results
9 | COc1ccc(C(=O)c2nc(C(=O)O)cc3cc(OC)c(O)cc23)cc1O | 320 nM | 
10 | Oc1cc2cc(O)c(O)cc2c(Cc2ccc(O)c(O)c2)n1 | 29 nM | 
11 | COc1cc2c(C(=O)c3ccc(O)c(O)c3)nc(C(=O)O)cc2c(Br)c1O | 70 nM | 
12 | COc1cc2cc(C(=O)O)nc(C(=O)c3ccc(O)c(O)c3)c2c(Br)c1O | 140 nM | 
13 | COc1ccc(C(=O)c2nc(C(=O)O)cc3cc(OC)c(OC)cc23)cc1O | > 10000 nM | 
14 | COc1ccc(C(=O)c2[nH]c(=O)cc3cc(OC)c(OC)cc23)cc1OC | > 10000 nM | 
15 | O=C(O)c1cc2cc(O)c(O)cc2c(C(=O)c2cccc3ccccc23)n1 | 27 nM | 
16 | CCOC(=O)c1cc2cc(OC)c(OC)cc2c(C(=O)c2ccc(OC)c(OC)c2)n1 | > 10000 nM | 
